Results from ChEMBL document CHEMBL4007509, “Structural Optimizations of Thieno[3,2-b]pyrrole Derivatives for the Development of Metabolically Stable Inhibitors of Chikungunya Virus” (J Med Chem, 2017).

What was measured:
[1] = Half life in human liver microsomes; type: ADME, microsome
Method in brief: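 Compounds were incubated with human liver microsomes. Half-life = ln(2)/slope, where the slope is ln(% detected) plotted against time, using the mean of at least 3 independent experiments.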

[2] = Cytotoxicity against HEK293T cells assessed as reduction in cell viability after 24 hrs by CellTiter-Glo luminescent assay; type: cell-based, HEK-293T; conditions: human
Method in brief: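 HEK 293T cell viability was measured by CellTiter-Glo luminescence after 24 h exposure to serial dilutions. Data were normalized to untreated cells (100%) and reagent background (0%). CC50, the concentration reducing viability by 50%, came from a five-parameter asymmetric fit.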

Chikungunya virus [3] = assay: Antiviral activity against full length gluc-tagged Chikungunya virus 2008 Singapore SGP11 infected in HEK293T cells assessed as reduction in virus infection after 24 hrs by gaussia luciferase reporter gene assay; type: functional, cell-based; conditions: 2008 Singapore SGP11, HEK-293T
Chikungunya virus [4] = assay: Antiviral activity against full length gluc-tagged Chikungunya virus 2013 Caribbean CNR20235 infected in HEK293T cells assessed as reduction in virus infection after 24 hrs by gaussia luciferase reporter gene assay; type: functional, cell-based; conditions: 2013 Caribbean CNR20235, HEK-293T
Chikungunya virus [5] = assay: Antiviral activity against full length Gaussia princeps Gluc-tagged Chikungunya virus IMT infected in HEK293T cells assessed as reduction in virus infection after 24 hrs by Gaussia luciferase reporter gene assay; type: functional, cell-based; conditions: HEK-293T
[6] = Cytotoxicity against human BJ cells assessed as reduction in cell viability after 24 hrs by CellTiter-Glo luminescent assay; type: cell-based
Method in brief: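 BJ human fibroblast viability was measured by CellTiter-Glo luminescence after 24 h exposure to serial dilutions. Data were normalized to untreated cells (100%) and reagent background (0%). CC50 came from a five-parameter asymmetric fit.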

Chikungunya virus [7] = assay: Antiviral activity against full length gluc-tagged Chikungunya virus IMT infected in human BJ cells assessed as reduction in virus infection after 24 hrs by gaussia luciferase reporter gene assay; type: functional, cell-based
[8] = Selectivity index, ratio of CC50 for HEK293T cells to EC50 for full length Gaussia princeps Gluc-tagged Chikungunya virus IMT; type: toxicity; conditions: human, read-out: Ratio CC50/EC50
Chikungunya virus [9] = assay: Antiviral activity against wild type Chikungunya virus IMT infected in HEK293T cells assessed as reduction in virus infection after 24 hrs by FITC immunofluorescence-based single cell quantification high content screening assay; type: functional; conditions: HEK-293T

Row | SMILES | half-life [1] | CC50 at 24 h [2] | EC50 (Chikungunya virus [3]) | EC50 (Chikungunya virus [4]) | EC50 (Chikungunya virus [5]) | CC50 at 24 h [6] | EC50 (Chikungunya virus [7]) | selectivity ratio [8] | EC50 (Chikungunya virus [9])
1 | CCCNC(=O)C1CCN(C(=O)c2cc3sc(-c4ccccc4F)cc3n2Cc2ccc(OC)cc2)CC1 | 35.5 min | – | – | – | – | – | – | – | –
2 | NC(=O)c1ncn([C@@H]2O[C@H](CO)[C@@H](O)[C@H]2O)n1 [RIBAVIRIN] | – | > 100 µM | 1.89 µM | 1.97 µM | 16.2 µM | > 100 µM | 9.71 µM | – | –
3 | CCCNC(=O)C1CCN(C(=O)c2cc3cc(Br)sc3n2Cc2ccc(OC)cc2)CC1 | 7.61 min | > 100 µM | – | – | 13.6 µM | – | – | > 7.3 | –
4 | CCCCC(=O)C1CCN(C(=O)c2cc3sccc3n2Cc2ccc(OC)cc2)CC1 | 6.3 min | – | – | – | – | – | – | – | –
5 | CCCNC(=O)[C@@H]1C[C@H]2CCC[C@@H](C1)[C@@H]2NC(=O)c1cc2scnc2n1Cc1ccc(OC)cc1 | 44.6 min | > 25 µM | – | – | 11.4 µM | – | – | > 2.2 | –
6 | CCCNC(=O)C1CCN(C(=O)c2cc3sc(C)cc3n2Cc2ccc(OC)cc2)CC1 | 2.69 min | – | – | – | – | – | – | – | –
7 | CCCNC(=O)C1CCN(C(=O)c2cc3occc3n2Cc2ccc(OC)cc2)CC1 | 2.74 min | 37.2 µM | – | – | 6 µM | – | – | 6.2 | 5.24 µM
8 | CCCNC(=O)[C@@H]1[C@@H]2CCC[C@H]1CN(C(=O)c1cc3sc(Br)cc3n1Cc1ccc(OC)cc1)C2 | – | > 100 µM | – | – | 12.6 µM | – | – | > 7.9 | –
9 | CCCNC(=O)C1CCN(C(=O)c2cc3sc(Br)cc3n2Cc2ccc(OC)cc2)CC1 | 2.91 min | > 100 µM | – | – | 3.1 µM | – | – | > 32 | –
10 | CCCNC(=O)C1CCN(C(=O)c2ccc(Br)n2Cc2ccc(OC)cc2)CC1 | 7.32 min | > 100 µM | – | – | 16.8 µM | – | – | > 6 | –
11 | CCCNC(=O)C1CCN(C(=O)c2cc3nc(Br)sc3n2Cc2ccc(OC)cc2)CC1 | 22.1 min | 46.8 µM | – | – | 2.22 µM | – | – | 21 | 3.87 µM
12 | CCCNC(=O)C1CCN(C(=O)c2cc3[nH]cnc3n2Cc2ccc(OC)cc2)CC1 | 76.2 min | > 100 µM | – | – | 42.8 µM | – | – | > 2.3 | –
13 | CCCNC(=O)[C@H]1CC[C@@H](NC(=O)c2cc3sc(Br)cc3n2Cc2ccc(OC)cc2)CC1 | – | > 100 µM | – | – | > 100 µM | – | – | – | –
14 | CCCNC(=O)[C@H]1CC[C@H](NC(=O)c2cc3sc(Br)cc3n2Cc2ccc(OC)cc2)CC1 | 3.97 min | > 100 µM | – | – | 14.3 µM | – | – | > 7 | –
15 | CCCNC(=O)[C@@H]1CCCN1C(=O)c1cc2sc(Br)cc2n1Cc1ccc(OC)cc1 | 18.2 min | 72.4 µM | – | – | 21.2 µM | – | – | 3.4 | –
16 | COc1ccc(Cn2c(C(=O)N3CCC(C(=O)NC(C)C)CC3)cc3sc(Br)cc32)cc1 | 3.76 min | > 100 µM | – | – | 1.95 µM | – | – | > 51 | 2.47 µM
17 | CCCNC(=O)[C@@H]1C[C@H]2CCC[C@@H](C1)[C@@H]2NC(=O)c1cc2sc(-c3ccccc3)nc2n1Cc1ccc(OC)cc1 | 27.2 min | > 100 µM | – | – | 5.32 µM | – | – | > 19 | > 25 µM
18 | CCCNC(=O)[C@H]1[C@@H]2CCC[C@H]1CN(C(=O)c1cc3sc(-c4ccccc4)nc3n1Cc1ccc(OC)cc1)C2 | 35.1 min | > 100 µM | – | – | 9.64 µM | – | – | > 10 | 12.5 µM
19 | CCCNC(=O)[C@H]1[C@@H]2CCC[C@H]1CN(C(=O)c1cc3sc(Br)nc3n1Cc1ccc(OC)cc1)C2 | 2.89 min | 57.5 µM | – | – | 13.4 µM | – | – | 4.3 | –
20 | CCCNC(=O)C1CCN(C(=O)c2cc3ccsc3n2Cc2ccc(OC)cc2)CC1 | 4.08 min | 23.4 µM | – | – | 8.86 µM | – | – | 2.6 | 6.5 µM
21 | CCCNC(=O)C1CCN(C(=O)c2cc3ccccc3n2Cc2ccc(OC)cc2)CC1 | 2.66 min | 26 µM | – | – | 7.86 µM | – | – | 3.3 | 8.26 µM
22 | CCCNC(=O)C1CC12CCN(C(=O)c1cc3sc(Br)cc3n1Cc1ccc(OC)cc1)CC2 (stereo not given) | 5.83 min | > 100 µM | – | – | 9.35 µM | – | – | > 11 | 15.7 µM

Row | SMILES | half-life [1] | CC50 at 24 h [2] | EC50 (Chikungunya virus [3]) | EC50 (Chikungunya virus [4]) | EC50 (Chikungunya virus [5]) | CC50 at 24 h [6] | EC50 (Chikungunya virus [7]) | selectivity ratio [8] | EC50 (Chikungunya virus [9])
23 | CCCNC(=O)[C@@H]1C[C@H]2CCC[C@@H](C1)[C@H]2NC(=O)c1cc2sc(Br)cc2n1Cc1ccc(OC)cc1 | – | > 100 µM | – | – | > 100 µM | – | – | – | –
24 | CCCNC(=O)C1CCN(C(=O)c2cc3sccc3n2Cc2ccc(Cl)cc2)CC1 | 10.3 min | – | – | – | – | – | – | – | –
25 | CCCNC(=O)C1CCN(C(=O)c2cc3sc(C#N)cc3n2Cc2ccc(OC)cc2)CC1 | 11.2 min | – | – | – | – | – | – | – | –
26 | CCCNC(=O)C1CCN(C(=O)c2cc3ncsc3n2Cc2ccc(OC)cc2)CC1 | 32.6 min | 42.7 µM | – | – | 9.39 µM | – | – | 4.5 | 14 µM
27 | CCCNC(=O)C1CC12CN(C(=O)c1cc3sc(Br)cc3n1Cc1ccc(OC)cc1)C2 (stereo not given) | 19.5 min | > 100 µM | – | – | 20.2 µM | – | – | > 5 | –
28 | CCCNC(=O)C1CCN(C(=O)c2cc3oc(Br)cc3n2Cc2ccc(OC)cc2)CC1 | 9.5 min | 21.9 µM | – | – | 1.93 µM | – | – | 11 | 1.86 µM
29 | CCCNC(=O)C1CCN(C(=O)c2cccn2Cc2ccc(OC)cc2)CC1 | 6.71 min | > 100 µM | – | – | 25.7 µM | – | – | > 3.9 | –
30 | CCCNC(=O)[C@H]1[C@@H]2CCC[C@H]1CN(C(=O)c1cc3sc(Br)cc3n1Cc1ccc(OC)cc1)C2 | 3.62 min | > 100 µM | – | – | 6.98 µM | – | – | > 14 | 14.8 µM
31 | CCCNC(=O)C1CCN(C(=O)c2cc3[nH]ccc3n2Cc2ccc(OC)cc2)CC1 | 23.1 min | > 100 µM | – | – | 11.4 µM | – | – | > 8.8 | –
32 | CCCNC(=O)C1CCN(C(=O)c2cc3cc(Br)ccc3n2Cc2ccc(OC)cc2)CC1 | 3.94 min | > 100 µM | – | – | > 100 µM | – | – | – | –
33 | [2H]C([2H])(c1ccc(OC)cc1)n1c(C(=O)N2CCC(C(=O)NCCC)CC2)cc2sc(Br)cc21 | 3.53 min | > 100 µM | – | – | 2.03 µM | – | – | > 49 | 2.06 µM
34 | CCCNC(=O)C1CN(C(=O)c2cc3sc(Br)cc3n2Cc2ccc(OC)cc2)C1 | 7.73 min | > 100 µM | – | – | 13.6 µM | – | – | > 7.4 | –
35 | CCCNC(=O)C1CCN(C(=O)c2cc3scnc3n2Cc2ccc(OC)cc2)CC1 | 27.7 min | 19.1 µM | – | – | 4.56 µM | – | – | 4.2 | 4.72 µM
36 | CCCNC(=O)C1CCN(C(=O)c2cc3sc(-c4ccccc4)nc3n2Cc2ccc(OC)cc2)CC1 | 40.8 min | 22.9 µM | – | – | 3.02 µM | – | – | 7.6 | 5.63 µM
37 | [2H]C([2H])(c1ccc(OC)cc1)n1c(C(=O)N2CCC(C(=O)NC([2H])(C([2H])([2H])[2H])C([2H])([2H])[2H])CC2)cc2sc(Br)cc21 | 3.8 min | > 100 µM | – | – | 1.72 µM | – | – | > 58 | 2 µM
38 | [2H]C([2H])([2H])C([2H])(NC(=O)C1CCN(C(=O)c2cc3sc(Br)cc3n2Cc2ccc(OC)cc2)CC1)C([2H])([2H])[2H] | 5.33 min | > 100 µM | – | – | 1.55 µM | – | – | > 65 | 1.63 µM
39 | CCCNC(=O)C1CCN(C(=O)c2cc3sccc3n2Cc2ccc(OC)cc2)CC1 | 10.6 min | – | – | – | 7 µM | – | – | 2.7 | –
40 | CCCNC(=O)C1CCN(C(=O)c2cc(Br)cn2Cc2ccc(OC)cc2)CC1 | 2.17 min | 55 µM | – | – | 21.4 µM | – | – | 2.6 | –
41 | CCCNC(=O)C1CC12CCN(C(=O)c1cc3sc(Br)nc3n1Cc1ccc(OC)cc1)CC2 (stereo not given) | 4.97 min | 81.3 µM | – | – | 8.21 µM | – | – | 9.9 | > 25 µM
42 | CCCNC(=O)C1CC12CCN(C(=O)c1cc3sc(-c4ccccc4)nc3n1Cc1ccc(OC)cc1)CC2 (stereo not given) | 41.8 min | > 100 µM | – | – | 7.7 µM | – | – | > 13 | 14.1 µM
43 | CCCNC(=O)C1CCN(C(=O)c2cc3sc(Br)nc3n2Cc2ccc(OC)cc2)CC1 | 2.99 min | 36.7 µM | – | – | 1.06 µM | – | – | 35 | 2.96 µM
44 | CCCNC(=O)[C@@H]1C[C@H]2CCC[C@@H](C1)[C@@H]2NC(=O)c1cc2sc(Br)cc2n1Cc1ccc(OC)cc1 | 45.1 min | > 100 µM | – | – | 14 µM | – | – | > 7.1 | –
